STAT3 activator: activators of IL-6 induced STAT3 signaling. activation (% of control), % at 5.6 µM. AID 871. 0.91% of 190,000 active. U3A cells, IL-6 STAT3-luciferase reporter, luminescence; 100% = signal with IL-6 EC80 alone;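 active = activation above the screen-wide mean of compound activation plus 3 SD, cut at about 130% in these data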;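 note: 0% = background luminescence of wells with medium and substrate only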
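Test system: STAT3-luciferase reporter U3A cells; Detection: reporter luminescence signal; Times: 1 h compound pre-exposure, 6 h IL-6 stimulation, 37 °C; Benchmarks: IL-6-only high control; Also added: IL-6 stimulus at 33 ng/mL final.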
STAT3 blocker: reduces IL-6 driven STAT3 reporter signal; inhibition, % at 5.5 µM; 0.89% of 190,000 active; AID 862; U3A cells, IL-6 STAT3-luciferase reporter, luminescence; host cell line lacks STAT1;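 active = inhibition above the mean inhibition across all screened compounds plus 3 SD, cut at about 44% in these data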;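 note: 0% = DMSO only wells and 100% = 100 µM nifuroxazide control wells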
APP 5'UTR act: APP 5'UTR luciferase reporter activation; SH-SY5Y APP 5'UTR luciferase reporter, luminescence; zero percent = DMSO vehicle wells; activation, % at 2 µM; 1% of 190,000 active; AID 1276;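 active = activation above a set limit, based on mean plus 3 SD of controls, cut at about 140% in these data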
NF-kB expr up: compounds increasing NF-kB expression in human neuronal cells. 1.6% of 190,000 active. fold change at 12.5 µM. NF-kB reporter expression; hits give high values; in the data active = fold change above about 3.3
STAT1 activator: activators of IFN-gamma induced STAT1 signaling | NIH 3T3 STAT1-luciferase reporter, luminescence; 100% = IFN-gamma alone, no compound | 2.6% of 200,000 active | activation (% of control), % at 5.5 µM;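 active = activation above the screen-wide mean activation plus 3 SD, cut at about 130% in these data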;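 note: raw ratio to IFN-gamma control signal so 100% means no change and 0% no light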
STAT1 inh: STAT1 signaling inhibition. NIH 3T3 STAT1-luciferase reporter, IFN-gamma, luminescence. 0.35% of 200,000 active. inhibition, % at 5.5 µM. AID 920;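 active = inhibition above a set limit, the mean inhibition across all tested compounds plus 3 SD, cut at about 34% in these data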;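 note: 0% = IFN-gamma with DMSO and 100% = IFN-gamma with 300 µM nifuroxazide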
An asterisk follows results filed as active; . = no result given. Only some compounds are listed: those with a hit (about 5.1% of all), similar ones and a draw of the others.

SMILES	STAT3 activator	STAT3 blocker	APP 5'UTR act	NF-kB expr up	STAT1 activator	STAT1 inh
CCOC(=O)c1cnn2c(C)cc(-c3ccc(F)cc3)nc12	102.0	2.9	81.9	2.96	145.5*	-49.9
S=C(c1ccc(-c2cccc(Cl)c2)o1)N1CCCCC1	97.3	4.8	180.2*	1.51	147.3*	-52.3
Cc1cccc(-c2nnc(SCc3ccccc3)o2)c1	96.4	8.0	44.7	2.2	116.9	-18.5
O=C1CN(c2nc(-c3cccnc3)nc3sc4c(c23)CCCC4)CCN1	104.7	5.6	20.1	0.49	106.2	-8.6
CCOC(=O)N1CCC(NC(=O)C(NC(=O)C2CCC(C)CC2)C(C)CC)CC1 (stereo not given)	99.6	6.3	2.6	1.33	102.7	-3.0
CC1CCCCN1S(=O)(=O)c1ccc(C(=O)Nc2sccc2C(N)=O)cc1 (stereo not given)	118.4	-12.7	77.7	1.27	128.6*	-31.5
Cc1cc(N)n2ncc(-c3cccc(Br)c3)c2n1	115.1	-15.7	96.0	2.1	141.8*	-46.1
S=C1NNC2(CC3CC2C2CCCC32)NN1 (stereo not given)	100.9	1.3	10.3	1.18	93.2	6.6
CCOC(=O)C(Nc1ccc2ccccc2c1)C(=O)OCC	135.5*	-41.3	17.4	0.81	94.3	6.4
Cc1cc(C(=O)COC(=O)c2ccc(O)cc2)c(C)n1-c1ccccc1F	89.9	13.4	185.0*	1.28	126.0	-29.7
COc1ccc(C(=S)Nc2ccc(N(C)C)cc2)cc1	95.3	11.2	170.3*	5.42*	127.6	-30.0
O=C(c1cccc2c1C(=O)N(Cc1cccnc1)C2)N1CCN(c2ccccc2)CC1	98.9	2.7	0.1	1.22	105.2	-4.2
CC(C)c1cc(C(=O)Nc2cc(Br)ccc2O)no1	103.3	-3.7	37.9	7.54*	102.4	-2.6
Cn1cc(-c2ccno2)c(C(=O)O)n1	102.0	-2.8	8.5	1.2	108.1	-8.6
O=C1c2ccccc2C(=O)N1CCN1CCc2ccccc21	101.0	2.2	23.3	1.23	131.9*	-34.8
Cc1ccc(C)c(NC(=O)COC(=O)CNC(=O)c2ccccc2Cl)c1	111.9	-8.8	8.0	1.26	110.6	-13.2
O=C(O)CCCN=Cc1c(O)c2ccccc2oc1=O	95.2	10.5	4.7	1.04	106.2	-4.8
O=C(O)/C=C\C(=O)N1CCc2ccccc21	111.9	-7.6	19.6	0.95	92.0	8.8
CC1CC1C(=O)OCC(=O)Nc1ccccc1Oc1ccccc1 (stereo not given)	102.7	5.4	0.1	0.97	94.0	6.6
O=C(OCc1csc(-c2ccccc2)n1)c1ccc(O)cc1	95.2	6.5	64.4	3.29	149.7*	-52.2
O=C(COC(=O)Cc1ccccc1F)Nc1ccc(SC(F)F)cc1	99.5	-1.7	8.8	1.14	104.2	-4.7
O=C(NCCc1cccc(F)c1)/C(=C/c1cccnc1)NC(=O)c1ccccc1	106.7	-9.9	17.8	1.21	110.7	-11.3
O=C1c2nccnc2C(=O)N1c1ccc(F)cc1	96.9	8.6	-9.5	1.09	102.3	-0.7
O=C(Nc1nnc(-c2cccs2)s1)c1cccc(F)c1	106.0	-5.3	93.0	2.42	134.5*	-39.0
Clc1cccc(-c2ccc(C=Nc3ccc(N4CCOCC4)cc3)o2)c1	114.6	-17.4	2.5	1.19	97.7	2.6
SMILES	STAT3 activator	STAT3 blocker	APP 5'UTR act	NF-kB expr up	STAT1 activator	STAT1 inh
CCCCOc1ccc(C(=O)N/N=C/c2ccc(OCCN3CCCCC3)c(OC)c2)cc1	101.2	1.0	9.0	0.57	98.5	1.7
Cc1nn(Cc2cccc(C(=O)N3N=C(C(F)F)CC3(O)C(F)F)c2)c(C)c1[N+](=O)[O-] (stereo not given)	85.8	15.9	13.4	0.78	97.2	3.0
O=C(NCc1cccs1)c1cc(-c2ccccc2)on1	105.0	-3.2	85.1	2.85	124.4	-26.4
O=C(NCc1n[nH]c(=S)n1-c1ccc(Cl)c(Cl)c1)c1ccc(S(=O)(=O)N2CCOCC2)cc1	104.0	6.3	-14.9	1.16	102.2	-4.2
O=C(COC(=O)CCSc1ccccc1)NCc1ccc(F)cc1	98.7	3.2	6.8	1.17	107.6	-9.3
COc1ccc(CCN(Cc2cc3cccc(C)c3[nH]c2=O)C(=O)NC2CCCCC2)cc1OC	97.0	9.3	6.9	0.45	95.5	4.9
Cc1ccc(C(=O)C2=C(O)C(=O)N(Cc3ccccc3)C2c2cccnc2)o1 (stereo not given)	94.3	6.2	4.8	0.83	66.2	36.6*
O=C(N/N=C/c1cccc(O)c1)c1csc2ccccc12	93.3	8.4	13.6	1.55	102.2	-2.4
COC(=O)CCC(=O)Nc1ccc(N=Nc2ccccc2)cc1	94.5	17.1	54.3	2.64	132.8*	-36.8
CCc1ccc(NC(=O)C(=O)NCc2ccccn2)cc1	94.0	10.3	9.9	2.12	132.5*	-37.6
CC12CCC(C(=O)Nc3ccccc3)(C(Br)C1=O)C2(C)C (stereo not given)	96.6	4.2	12.0	1.15	103.3	-3.7
Cc1cc(C)nc(-n2nc(C)c(Sc3ccc(F)cc3)c2N)n1	124.7	-28.0	165.4*	3.04	130.7*	-33.1
CCOC(=O)c1ccc2nc(NC(=O)C(C)C)sc2c1	98.3	1.2	121.6	4.2*	144.7*	-52.0
COc1ccc(-c2cc3nc(C)cc(C)n3n2)cc1	155.9*	-60.2	111.8	3.57*	134.7*	-37.5
O=C(Nc1cnc2sccn2c1=O)c1ccc(Cl)cc1Cl	68.1	41.8	39.2	1.54	131.9*	-34.7
CN(C)CCCN(C(=O)/C=C/c1cccs1)c1nc2c(F)cccc2s1	97.8	12.7	29.1	5.44*	98.8	-0.5
CCCC(=O)Nc1nc(C)c(C(C)=O)s1	94.2	13.5	-30.9	1.17	104.0	-6.4
O=C1C(C=NCc2cccnc2)=C(O)c2ccccc21	103.1	1.3	15.2	2.78	129.8*	-32.8
CC1CC1C(=O)OCC(=O)Nc1ccc(N=Nc2ccccc2)cc1 (stereo not given)	101.0	-0.3	142.9*	5.89*	147.8*	-53.4
O=C(c1cccc(COc2ccc(Cl)cc2Cl)c1)N1CCN(c2ccccn2)CC1	92.1	10.6	172.8*	1.94	114.6	-15.8
Cc1ccc(CN2CN(S(=O)(=O)c3cccs3)c3nc4ccccc4nc32)cc1	97.5	11.8	5.6	6.43*	141.5*	-53.4
N=c1oc2cc(O)ccc2cc1C(=O)Nc1ccccn1	107.6	-2.7	-9.6	1.42	110.1	-11.2
COc1c(O)ccc(C2NC(=O)NC(C)=C2C(=O)Nc2ccccc2C)c1[N+](=O)[O-] (stereo not given)	94.5	11.3	27.3	1.26	100.1	-2.0
COc1ccc(CCNC(=O)c2[nH]c(C)c(C(C)=O)c2C)cc1OC	92.7	11.0	-0.7	1.1	99.1	1.0
COC(=O)c1sccc1NC(=O)C1C2C=CC(C2)C1C(=O)O (stereo not given)	97.0	6.8	18.1	1.45	96.9	0.3
CCOC(=O)CNC(=O)CSc1nc(C)cc(C)c1C#N	86.0	21.0	-3.0	1.24	87.8	13.3
CNc1nnc(-c2cc3ccccc3oc2=O)s1	82.9	20.8	101.3	3.25	142.7*	-47.1
O=C(O)CCC(=O)Nc1ccc(N=Nc2ccccc2)cc1	98.6	2.3	-0.1	1.19	109.2	-9.1
